Screens deposited in PubChem BioAssay by several laboratories.
An excerpt weighted towards active compounds, which were near 1.8% of everything screened.
CCR6 antagonist: CCR6 receptor antagonists, primary screen, cell-based, CHO-K1, luminescence, beta-arrestin, uHTS; C-C chemokine receptor type 6 (Homo sapiens), P51684; CHO-K1 CCR6 PathHunter beta-arrestin, CCL20-stimulated; inhibition, % at 20 µM; hit rate 0.49% among 340,000; AID 493098, 2011;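 active = compounds whose inhibition of the agonist-driven luminescence signal at 20 µM reaches about 50%, limit read from the data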;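 note: cells stimulated with CCL20 at 14 nM final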
EBI2 block: EBI2 receptor antagonists, beta-arrestin recruitment, primary screen, cell-based, luminescence, 7a,25-OHC stimulation, uHTS. G-protein coupled receptor 183 (Homo sapiens), P32249. 7a,25-OHC stimulated. inhibition, % at 5 µM. hit rate 0.81% among 360,000. AID 651636, 2012; in the data active = inhibition above about 38%;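 note: enzyme fragment complementation signal reports receptor beta-arrestin coupling in cells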
CXCR6 block: CXCR6 receptor inhibitors, primary screen, cell-based, beta-arrestin, luminescence, CHO-K1 PathHunter, 1536-well; AID 602244, 2012; C-X-C chemokine receptor type 6 (Homo sapiens), O00574; inhibition, % at 20 µM; hit rate 0.36% among 360,000; in the data active = inhibition above about 34%, passing the limit was not always enough;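 note: antagonist mode with CXCL16 agonist at 10 nM final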
APJ antag: antagonists of human apelin receptor APJ, primary screen, CHO-K1 cells, beta-arrestin complementation, luminescence. inhibition, % at 20 µM. AID 2521, 2010. P35414. hit rate 0.32% among 330,000;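 active = inhibition above about 40% at 20 µM, limit read from the data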;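 note: cells challenged with 10 nM apelin-13 agonist together with compound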
Target sequence (P35414 whole entry, looked up): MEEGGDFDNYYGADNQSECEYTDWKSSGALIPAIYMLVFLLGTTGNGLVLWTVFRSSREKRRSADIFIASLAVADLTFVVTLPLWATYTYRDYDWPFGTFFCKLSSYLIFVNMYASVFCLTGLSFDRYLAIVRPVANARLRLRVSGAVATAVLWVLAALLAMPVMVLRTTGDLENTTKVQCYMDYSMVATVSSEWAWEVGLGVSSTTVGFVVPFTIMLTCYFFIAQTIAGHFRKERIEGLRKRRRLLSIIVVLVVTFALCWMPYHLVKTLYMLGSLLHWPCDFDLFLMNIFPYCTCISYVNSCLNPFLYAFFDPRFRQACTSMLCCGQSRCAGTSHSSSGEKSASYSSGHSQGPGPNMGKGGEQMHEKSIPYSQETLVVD
APJ ag: agonists of human apelin receptor APJ, primary screen, CHO-K1 cells, PathHunter beta-arrestin, luminescence; activation, % at 20 µM; P35414; 0% DMSO wells, 100% apelin; hit rate 0.11% among 330,000; AID 2520, 2010;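 active = activation more than six SD over the plate average, tested at 20 µM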
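Test system: CHO-K1 APJ beta-arrestin complementation cell line | Compound: Single test compound dose, 20 µM final, 1% DMSO | Incubation: Compound 90 min 25 °C, reagent 1 h | Measured by: beta-gal luminescence | Read-out basis: APJ–arrestin association signal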
Beta2AR agonist: beta2AR agonists driving receptor internalization, primary screen, cell-based, FAP fluorogen, flow cytometry | AID 504454, 2011 | hit rate 0.43% among 340,000 | response, % (no concentration beside the values) | Am2.2-beta2AR cells | Beta-2 adrenergic receptor (Homo sapiens), P07550;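 active = response above a set limit, near 3 SD of response in nonfluorescent compounds, cut at about 42% in these data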
B2AR ag CP1: beta2AR agonists via receptor internalization, confirmation, cell-based, FAP fluorogen, flow cytometry, single point, cherry pick 1; shares compounds with Beta2AR agonist; Am2.2-beta2AR cells, FAP surface receptor; hits give low values; percent response (surface receptor), % at 10 µM; hit rate 25% among 1,100; AID 540358, 2011;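 active = surface receptor percent response at or below 58%, roughly 3 SD from nonfluorescent compounds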
FAP fluor counter: flagged in Am2.2 fluorescence counterscreen for beta-2AR agonists; shares compounds with Beta2AR agonist; Am2.2 cells, FAP fluorogen flow cytometry; hits give low values; calls only at 10 µM; 1,100 tested, under 10 active; AID 588765;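 active = percent response below a set limit in fluorescence channel 1 and below 50% in channel 8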
Numbers stand for hits; . = inactive; / = no result given.

SMILES	CCR6 antagonist	EBI2 block	CXCR6 block	APJ antag	APJ ag	Beta2AR agonist	B2AR ag CP1	FAP fluor counter
CCOc1ccccc1N=NC1C(=O)N(C(N)=S)N=C1C (configuration not stated)	.	.	.	.	.	.	.	.
CCc1ccccc1NC(=O)CN1CCN(CC(=O)Nc2ccc(-c3ccccc3)cc2)CC1	.	.	.	.	.	.	/	/
COc1ccc(C(=O)/C(C#N)=N/Nc2ccccc2[N+](=O)[O-])cc1	.	.	.	.	.	.	/	/
CC(C)(C)c1cnnn1-c1ccc(C=O)cc1	.	.	.	.	.	.	/	/
CN1CCN(CCc2nc3cc(NC(=O)COc4ccc(Cl)cc4)ccc3n2C)CC1	.	.	.	.	.	47	.	.
O=C(CCCCCn1c(=O)[nH]c2ccsc2c1=O)NCc1ccc(F)cc1	.	.	.	.	.	109	1.5	.
O=C(Nc1ccncc1)c1cc(C2CCCCN2C(=O)CCc2ccccc2)on1 (configuration not stated)	/	.	.	/	/	/	/	/
O=C(OCc1ccccc1)N1CCC2CC1c1ccc(N3CCN(Cc4ccc5c(c4)OCO5)CC3)cc12 (configuration not stated)	/	.	.	/	/	/	/	/
CCCc1nc2oc3c(NCCCN(C)C)ncnc3c2c2c1CCCC2	.	.	.	.	.	.	.	.
Cc1cnc(NC(=O)C2(C)CCN2C(=O)C(C)C)s1 (configuration not stated)	/	.	.	/	/	/	/	/
Cn1cnc([N+](=O)[O-])c1NC(C)(C)C	.	.	.	.	.	.	/	/
CC(=O)Nc1ccc2c(c1)CCc1ccccc1-2	.	.	.	.	.	.	/	/
OC(CNC1Cc2ccccc2C1)c1ccccc1 (configuration not stated)	.	.	.	.	.	.	.	.
OC(CNCc1ccccc1)c1ccccc1 (configuration not stated)	.	.	.	.	.	.	.	.
CN1CCN(c2ccc([N+](=O)[O-])cc2C(=O)c2ccc(Br)cc2)CC1	.	.	.	.	.	.	/	/
OC(C#Cc1ccccn1)c1cccs1 (configuration not stated)	.	.	.	.	.	63	.	.
COC(=O)[C@]12CCCCC=C1N(CCC1=CCCCC1)C(=O)[C@H](CC(=O)N1CCN(C(=O)c3ccco3)CC1)C2	/	.	.	/	/	/	/	/
Cc1ccc(CNC(=O)CCCCn2c(=O)[nH]c3ccsc3c2=O)cc1	.	.	.	.	.	.	.	.
Cc1nn(-c2ccccc2)c2c1C(c1cccs1)C(C#N)=C(N)O2 (configuration not stated)	.	.	.	.	.	.	/	/
OC(CNCc1cccc(Cl)c1)c1ccccc1 (configuration not stated)	.	.	.	.	.	.	.	.
Cc1ccc(SCc2[nH]nc3c2C2(C(=O)Nc4ccc([N+](=O)[O-])cc42)C(C#N)=C(N)O3)cc1 (configuration not stated)	.	.	.	.	.	84	.	.
C=CCn1c(-c2ccc(Cl)cc2)c[nH]c1=S	.	.	.	.	.	/	.	.
Cc1cccc(C(=O)NC(=S)Nc2ccc(S(=O)(=O)N3CCN(C)CC3)cc2)c1	.	.	.	.	.	.	/	/
O=C(NCCN1C(=O)S/C(=C\c2ccc(F)cc2)C1=O)c1cccc(S(=O)(=O)N2CCOCC2)c1	.	.	.	.	.	.	/	/
O=C(O)c1ccc(/C=C2/SC(=S)N(Cc3ccccc3)C2=O)cc1	.	.	.	/	/	.	/	/
SMILES	CCR6 antagonist	EBI2 block	CXCR6 block	APJ antag	APJ ag	Beta2AR agonist	B2AR ag CP1	FAP fluor counter
COc1ccc(-c2n[nH]c3c2CN(C(=O)c2ccccc2)CC3)cc1	.	.	.	.	.	.	/	/
CCc1ccc(OCc2nnc(-c3ccccc3Br)o2)cc1	.	.	.	.	.	.	.	.
Cc1ccc(NC(=O)CCNS(=O)(=O)c2ccc3c(c2)CCC(=O)N3)cc1	.	.	.	.	.	.	/	/
COc1ccc2c(c1)CCC(=O)[C@H](O)C[C@H](c1ccccc1)OC2=O	/	.	.	/	/	/	/	/
CCOC(=O)c1nnc2cc(-c3ccccc3)nn2c1C	.	.	.	.	.	.	/	/
COc1ccccc1Nc1nc(NCc2ccco2)c2ccccc2n1	.	.	.	.	.	.	.	.
Cc1cc(C(=O)NNC(=O)c2ccc(C)c([N+](=O)[O-])c2)c(C)o1	.	.	.	.	.	.	/	/
CN(CCCN1CCOCC1)C(=O)c1cc(COc2cccc(C(F)(F)F)c2)on1	.	.	.	.	.	52	.	.
O=C(Nc1ccccc1C(=O)O)c1cccc(N2C(=O)c3ccccc3C2=O)c1	.	.	.	.	.	.	.	.
CC(=O)c1cccc(S(=O)(=O)N2CCCC(c3nc(-c4ccc(C)o4)no3)C2)c1 (configuration not stated)	.	.	.	.	.	54	.	.
CCOC(=O)COc1cccc2c(=O)n(CC(=O)NCc3ccc(F)cc3)ccc12	.	.	.	.	.	51	.	.
O=[N+]([O-])c1cc(S(=O)(=O)N2CCCCCC2)ccc1Cl	.	.	.	.	.	48	.	.
CCOc1cc(CNCCc2ccc(S(N)(=O)=O)cc2)ccc1OCc1ccccc1	.	.	.	/	/	.	.	.
CN(CC(=O)N1CCN(c2ccccn2)CC1)S(=O)(=O)c1ccc(Cl)cc1	.	.	.	.	.	110	33	.
Cc1ccc(C)c(S(=O)(=O)N2CCN(C(=O)C3CCN(C(=O)c4ccc(F)cc4)CC3)CC2)c1	.	.	.	.	.	60	.	.
CCCc1nc2oc3c(Cl)ncnc3c2c2c1CCCC2	.	.	.	.	.	44	.	.
COc1ccc(N2CCN(C(=O)CN(C)S(=O)(=O)c3cc(C)ccc3OC)CC2)cc1	.	.	.	.	.	.	.	.
O=C(CN1CCc2ccccc2C1)Nc1ccccc1C(=O)NC1CC1	.	.	.	.	.	.	/	/
COc1cc(/C=C2\NC(=S)N(C)C2=O)ccc1O	.	.	.	.	.	.	/	/
O=C(O)c1cc(NC(=O)c2cccc(N3C(=O)c4ccccc4C3=O)c2)cc(C(=O)O)c1	.	.	.	.	.	.	.	.
